KCNQ1 act: potentiates or activates the human KCNQ1 potassium channel. B-score at 10 µM. AID 2648. CHO-K1 KCNQ1, thallium flux FluxOR fluorescence; hits give high values. hit rate 0.35% among 310,000. P51787;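 active = fluorescence ratio B-score, a plate-corrected score, at least three library SD, with initial intensity B-score within 5 SD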
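Medium – assay buffer, equal DMSO in all wells · Material – CHO-K1 cell line with stable KCNQ1 potassium channel expression · Signal – kinetic FluxOR thallium fluorescence, 10-s 1-Hz baseline, 110-s post-stimulus read · Compound – single concentration per compound, DMSO matched to controls · Schedule – 37 °C overnight plating, 90-min dark dye load, 20-min compound pretreatment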
KCNQ1 block: human KCNQ1 channel inhibition | P51787 | hit rate 1.3% among 310,000 | B-score at 10 µM | CHO-K1 KCNQ1, FluxOR thallium flux fluorescence; hits give high values;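 active = compounds whose thallium flux B-score, printed positive for inhibition, exceeds three library SD while starting fluorescence stays within three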;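 also: channel opened by potassium depolarization with thallium stimulus after 20 min compound exposure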
KCNK9 inh: inhibitors of human KCNK9 two-pore domain potassium channel; Q9NPC2; HEK293 KCNK9, FluxOR thallium flux fluorescence; hits give low values; AID 488922; hit rate 1.2% among 310,000; B-score at 10 µM;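 active = ratio B-score over 3 SD below the library mean, with starting fluorescence within 5 SD of its mean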;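 also: negative B-score means less thallium flux so channel inhibition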
KCNK3 inh: human KCNK3 channel inhibition, primary screen. O14649. CHO-KCNK3 thallium flux, FluxOR fluorescence; hits give low values. B-score at 10 µM. hit rate 0.84% among 340,000. AID 602410;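 active = B-score under library mean minus 4 SD, starting fluorescence ratio at most library mean plus 5 SD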;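 also: more negative B-score means stronger inhibition of thallium flux through KCNK3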
Target sequence (O14649 whole entry, looked up): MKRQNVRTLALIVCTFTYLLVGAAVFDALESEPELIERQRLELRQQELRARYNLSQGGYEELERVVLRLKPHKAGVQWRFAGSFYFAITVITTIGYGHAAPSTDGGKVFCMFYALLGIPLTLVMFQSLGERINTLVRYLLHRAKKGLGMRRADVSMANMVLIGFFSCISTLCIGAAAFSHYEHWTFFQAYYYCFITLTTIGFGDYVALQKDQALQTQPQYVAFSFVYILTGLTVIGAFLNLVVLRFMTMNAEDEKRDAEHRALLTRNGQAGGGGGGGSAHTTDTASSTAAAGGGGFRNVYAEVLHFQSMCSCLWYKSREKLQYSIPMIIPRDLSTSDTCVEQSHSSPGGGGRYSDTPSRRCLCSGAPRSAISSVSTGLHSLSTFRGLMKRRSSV
hERG rescue: compounds protecting human hERG from proarrhythmic drug block | Q12809 | CHO-hERG, FluxOR thallium flux, dofetilide IC70 present | hit rate 0.51% among 310,000 | activation (rescue from dofetilide block), less the hit threshold, % at 10 µM;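 active = activation above the mean of controls blocked by dofetilide plus 5 SD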;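 also: thallium influx through hERG after potassium depolarization seen as dye fluorescence rise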
* marks the source's active call; other numbers are inactive results; i = inactive; x = not tested or not shown; ! = not confirmed by another sample. An excerpt weighted towards active compounds, which were near 3.1% of everything screened.

SMILES	KCNQ1 act	KCNQ1 block	KCNK9 inh	KCNK3 inh	hERG rescue
CCC(=O)N1CC(=O)Nc2ccc(F)cc2C1c1ccc(F)cc1 (centres undefined)	i	i	i	i	-2
C=CC[C@@H](C)CC(=O)C(CCCN=[N+]=[N-])SOOc1ccccc1 (some centres undefined)	x	x	x	i	x
C/C1=C\[C@@H](C)C/C=C/[C@H]2[C@@H]3O[C@]3(C)[C@@H](C)[C@H]3[C@H](Cc4c[nH]c5ccccc45)NC(=O)[C@]32C(=O)/C=C/C(=O)[C@@H]1O	22*	i	i	i	-1
COc1ccc2c(c1)C(c1ccc(N(CCCl)CCCl)cc1)=NCC2	x	x	x	-8.7*	x
CC12CCC3C(CC=C4CC(O)CCC43C)C1CC(=CN1CCOCC1)C2=O (centres undefined)	x	x	x	i	x
Cc1ccc(NP(=O)(Oc2ccccc2F)Oc2ccccc2F)cc1C	i	i	i	i	-12
Cc1c(Cl)cccc1NC(=S)N1CC2CC(C1)c1cccc(=O)n1C2 (centres undefined)	30*	i	i	i	-4
O=C1NC(=O)N(c2ccc3c(c2)OCO3)C(=O)/C1=C/c1ccc(N2CCCCC2)o1	i	6*	-7.7*	i	-19
CCOc1ccc(-c2cc(C)[n+](CCc3ccc(OC)c(OC)c3)c(-c3ccc(OCC)cc3)c2)cc1	i	10*	i	i	-28
CC1N=C(c2ccccc2Cl)c2cc(Br)ccc2NC1=O (centres undefined)	i	i	i	i	7.6*
CCN1/C(=C\C=C\C2=[N+](CC)c3ccccc3C2(C)C)C(C)(C)c2ccccc21	i	21*	i	i	-56
CCCNC(=O)N1[C@H]2CC[C@@H]1C(C(=O)OC)=C(c1ccc3ccccc3c1)C2	x	x	x	i	x
CCN(CC)c1ccc(/C=C2\C(=O)NC(=S)N(C)C2=O)o1	i	7*	i	i	-7
C[n+]1c(-c2ccccc2)cc(-c2ccc(O)cc2)cc1-c1ccccc1	i	i	i	i	-23
COc1cccc(NP(=O)(Oc2ccc(Cl)cc2)Oc2ccc(Cl)cc2)c1	i	i	-6.7*	i	-4
N#CC(C#N)=NNc1ccc(-n2ccc(C(F)(F)F)n2)cc1	i	7*	i	i	-36
CCSC(=O)N1CCCCCC1	x	x	x	i	x
COC(=O)Cn1cc(C(=O)c2ccccc2F)c2ccccc21	i	i	i	i	-7
COc1cccc(N2CCN(Cc3cccc(Cl)c3)CC2)c1	i	i	i	i	-12
CCN[C@@H](C)Cc1cccc(C(F)(F)F)c1	x	x	x	i	x
N#CC1=C(N)Oc2cc(O)ccc2C1c1ccc2c(c1)OCO2 (centres undefined)	i	i	-7.5*	i	-11
ClCCN(CCCl)c1ccc(C2=NCCc3ccccc32)cc1	x	x	x	i	x
Cc1cccn2c(=O)c3c(nc12)N1CCC(Cc2ccccc2)CC1C1(C3)C(=O)N(C)C(=O)N(C)C1=O (centres undefined)	i	i	-6.6*	i	-11
Cc1cccc(OP(=O)(Oc2ccccc2)OC(c2ccccc2)C(F)(F)F)c1 (centres undefined)	i	8*	i	i	-11
CCOP(=O)(C#CC(C)(C)C)C(C)(O)c1ccccc1 (centres undefined)	i	i	i	i	-9
SMILES	KCNQ1 act	KCNQ1 block	KCNK9 inh	KCNK3 inh	hERG rescue
COC(=O)C1=C(c2ccc(OC(F)(F)F)cc2)C[C@@H]2CC[C@H]1N2C(=O)NCCOc1ccc(OC)cc1	x	x	x	i	x
O=C1CC(=O)N(c2cccc(C(F)(F)F)c2)C(=O)N1	i	i	i	i	-1
O=C1COc2ccc(C(=O)COC(=O)Cc3ccccc3)cc2N1	i	i	i	i	-10
O=C(c1ccc(F)c([N+](=O)[O-])c1)N1CC2CC(C1)c1cccc(=O)n1C2 (centres undefined)	i	i	i	i	-5
CCN(CC)c1ccc(N=Cc2c(O)n(Cc3ccccc3)c(=O)[nH]c2=O)cc1	i	7*!	-7.3*!	i	-12
Cc1cc(-c2ccccc2)cc(-c2ccccc2)[n+]1CCc1ccccc1	i	8*	-8*	i	-26
COc1cccc(-n2c(/C=C/c3ccc(O)c(O)c3)nc3ccccc3c2=O)c1	i	6*	i	i	-28
C[C@]12CCC3C(CC[C@H]4C[C@H](O)[C@H](O)C[C@]34C)C1CC[C@@H]2O (some centres undefined)	x	x	x	i	x
CCN(CC(=O)Nc1ccc(C#N)c(Cl)c1)CC(=O)NC(C)(C)C	i	i	i	i	-2
CN1C(=O)C(=Cc2ccccc2OCc2ccccc2Cl)C(=O)N(C)C1=O	i	i	i	i	-8
Cc1cc(C)n(-c2ccc(NN=C(C#N)C#N)cc2)n1	i	i	i	i	-14
N#CC1C(C#N)C2CCC1C1C2N1c1ccccc1 (centres undefined)	x	x	x	i	x
CC(C)(C)c1cc([N+](=O)[O-])cc(C(C)(C)C)c1O	i	6*	i	x	-18
CC(OC(=O)c1cn(C)c2ccccc12)C(=O)N(C)c1ccccc1 (centres undefined)	x	x	x	i	x
Cc1cccc(NP(=O)(Oc2ccccc2F)Oc2ccccc2F)c1	i	i	-7.2*	i	-27
CCC1CN1P(=O)(Oc1ccc(Cl)cc1)N1CC1CC (centres undefined)	x	x	x	i	x
COc1ccc(Cn2c(O)c(/C=N/NC(=O)c3ccncc3)c(=O)[nH]c2=O)cc1	i	i	i	i	-13
CCCn1c(C)c(C(=O)c2cccc3ccccc23)c2ccccc21	x	x	x	-11*	x
CCN(CC)c1ccc(/C=C2\C(=O)NC(=S)N(c3ccc(OC)cc3OC)C2=O)o1	i	6*	i	i	-23
c1ccc2c(CNC3CCCCC3)c[nH]c2c1	i	i	-7.1*	x	-8
Cc1ccc2c(c1)C1CN(C)CCC1N2C(=S)Nc1cccnc1 (centres undefined)	i	i	i	i	-11
COc1ccc(CC(C)NCCC(c2ccccc2)c2ccccc2)cc1 (centres undefined)	i	6*	i	i	-28
C(#CCN1CCCC1)CN1CCCC1	x	x	x	i	x
Cc1nc(Cl)sc1C(=O)Nc1ccc2ccccc2c1	i	i	i	i	-7

From PubChem BioAssay
